The structures appear in SMILES notation. Calls of active or inactive are those of the source. The calls are words filed in the database; no cut-off is given here. Where only a bound is given, the exact number is not on record here.

The nature of series [1]: Cytotoxicity against PBM cells. Type of series: cell-based. As to conditions: Homo sapiens, PBMC.
The next series deals with Cowpox virus. In words: Antiviral activity against Cowpox virus. Type of series: functional, organism-based.
For the next series, the system named is Dengue virus. In words: Antiviral activity against dengue virus. Type of series: functional, organism-based.
The subject of a further series is LLC-MK2. In words: Cytotoxicity against LLC-MK2 cells. The class given is cell-based, Macaca mulatta. As to conditions: rhesus monkey.
The subject of another series is CCRF-CEM. The series can be described thus: Cytotoxicity against CEM cells. The class given is cell-based. As to conditions: Homo sapiens.
The test system of another series is Tacaribe virus. The series can be described thus: Antiviral activity against tacaribe virus. The class given is functional, organism-based. Particulars: Mammarenavirus tacaribeense.
In series [2] the test system is Human immunodeficiency virus 1. In words: Antiviral activity against HIV1 LA1 in human PBM cells. Particulars: Human immunodeficiency virus 1, LA1, PBMC. The class given is functional, organism-based. An outline of the steps: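 Human peripheral blood mononuclear (PBM) cells were infected with HIV-1 strain LAI, and antiviral activity was expressed as EC50.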
Another series deals with SARS-CoV. The series can be described thus: Antiviral activity against SARS coronavirus. The class given is functional, organism-based. Particulars: Severe acute respiratory syndrome-related coronavirus.
The test system of the next series is West Nile virus. The series can be described thus: Antiviral activity against West Nile virus. Type of series: functional, organism-based.
A further series deals with Hepatitis C virus. The series can be described thus: Antiviral activity against hepatitis C virus. Type of series: functional, organism-based. As to conditions: Hepacivirus hominis.
For a further series, the system named is Human alphaherpesvirus 1. In words: Antiviral activity against HSV1. The class given is functional, organism-based.
The subject of another series is Vaccinia virus. The series can be described thus: Antiviral activity against vaccinia virus. Type of series: functional, organism-based. As to conditions: Orthopoxvirus vaccinia.
For the next series, the system named is Yellow fever virus. The series can be described thus: Antiviral activity against yellow fever virus. The class given is functional, organism-based.
For the next series, the system named is Punta Toro virus. In words: Antiviral activity against Punta Toro virus. The class given is functional, organism-based.
The next series has as its system Human alphaherpesvirus 3. In words: Antiviral activity against varicella zoster virus. The class given is functional, organism-based.
The test system of series [3] is Venezuelan equine encephalitis virus. The series can be described thus: Antiviral activity against Venezulean equine encephalitis virus. Type of series: functional, organism-based.
The next series relates to Vero. In words: Cytotoxicity against Vero cells. Particulars: Chlorocebus sabaeus. The class given is cell-based.
In a further series the test system is Human alphaherpesvirus 2. In words: Antiviral activity against herpes simplex virus 2. Type of series: functional, organism-based.

`Cc1cn([C@H]2C[C@H](N=[N+]=[N-])[C@@H](CO)O2)c(=O)[nH]c1=O` [ZIDOVUDINE]: in series [1], the IC50 was > 100 µM.

On to `Nc1nc(O)c2[nH]cc([C@@H]3C=C(CO)[C@@H](O)[C@H]3O)c2n1`, for which the EC50 in the series on Cowpox virus is > 100 µM; in series [2], > 100 µM; with SARS-CoV it was > 100 µM; in the series with West Nile virus it was > 100 µM; with Punta Toro virus, 2.5 µM. The IC50 (in the series on Cowpox virus; in the series on CCRF-CEM; in [1]; in the series with West Nile virus; in the series on Punta Toro virus; in the series on Vero) was > 100 µM throughout. Moreover, the outcome in the series with Dengue virus, in the series with Tacaribe virus, with Hepatitis C virus, with Human alphaherpesvirus 1, in the series with Vaccinia virus and in the series with Yellow fever virus was inactive. Moreover, the result (in the series on Human alphaherpesvirus 3; in [3]; in the series with Human alphaherpesvirus 2) was inactive. Also, the Activity result with LLC-MK2 is on record as “Not Active”. In series [2], the EC90 is > 100 µM.

`Nc1ncnc2c([C@@H]3C=C(CO)[C@@H](O)[C@H]3O)c[nH]c12`: the EC50 in the series on Cowpox virus is > 100 µM; in [2] it was 2 µM; with West Nile virus, > 100 µM. Also, the half-inhibitory concentration (IC50) was > 100 µM in the series with Cowpox virus; 10.6 µM in the series with CCRF-CEM; 15.6 µM in [1]; > 100 µM with West Nile virus; > 100 µM in the series on Vero. Also, the result in the series on Dengue virus, with Tacaribe virus, in the series on Hepatitis C virus, with Human alphaherpesvirus 1, with Vaccinia virus and in the series on Yellow fever virus was inactive. Besides, the result (with Human alphaherpesvirus 3; in series [3]; in the series with Human alphaherpesvirus 2) was inactive. For the same molecule, the Activity entry in the series on LLC-MK2 is on record as “Not Active”. The EC90 in series [2] worked out at 43.2 µM.

For `O=c1[nH]cc([C@@H]2C=C(CO)[C@@H](O)[C@H]2O)c(=O)[nH]1`, the EC50 with Cowpox virus is > 100 µM; in series [2], > 100 µM; in the series on SARS-CoV it was 49 µM; in the series with West Nile virus, > 100 µM; with Punta Toro virus it was 65 µM. Besides, the IC50 (in the series with Cowpox virus; with CCRF-CEM; with SARS-CoV; in series [1]; with West Nile virus; with Punta Toro virus) was > 100 µM throughout. For the same molecule, in the series on Vero, the IC50 was > 100 µM. The outcome in the series with Dengue virus, in the series with Tacaribe virus, in the series on Hepatitis C virus, in the series on Human alphaherpesvirus 1, in the series with Vaccinia virus and with Yellow fever virus was inactive. For the same molecule, the result (in the series on Human alphaherpesvirus 3; in [3]; in the series on Human alphaherpesvirus 2) was inactive. For the same molecule, in the series with LLC-MK2, the Activity entry is “Not Active”. Also, the EC90 in [2] was > 100 µM.

Turning to `Nc1ncnc2c1ncn2[C@@H]1C=C(CO)[C@@H](O)[C@H]1O` [NEOPLANOCIN A], in the series on Cowpox virus, the EC50 is 8.4 µM and the half-inhibitory concentration (IC50) was > 300 µM. Also, the EC50 in the series on West Nile virus was > 51 µM.

As to `Nc1nc(=O)c([C@@H]2C=C(CO)[C@@H](O)[C@H]2O)c[nH]1`, the EC50 with Cowpox virus was > 100 µM; in [2], > 100 µM; with SARS-CoV, > 100 µM; with West Nile virus, 11 µM; in the series with Punta Toro virus it was > 100 µM. The IC50 (with Cowpox virus; with CCRF-CEM; in series [1]; in the series on West Nile virus; with Punta Toro virus; with Vero) was > 100 µM throughout. The outcome in the series on Dengue virus, with Tacaribe virus, in the series on Hepatitis C virus, with Human alphaherpesvirus 1, in the series on Vaccinia virus and with Yellow fever virus was inactive. In addition, the result (in the series on Human alphaherpesvirus 3; in [3]; in the series with Human alphaherpesvirus 2) was inactive. For the same molecule, the Activity result in the series with LLC-MK2 is on record as “Not Active”. Moreover, in series [2], the EC90 was > 100 µM.

A word on the IC50: it is the concentration needed to halve the response being measured. As a reminder, the EC50 is the concentration giving half of the maximal effect. What is called EC90 is the concentration at which the effect reaches the 90% level.

Values taken from ChEMBL document CHEMBL1144551, “Enantioselective synthesis and antiviral activity of purine and pyrimidine cyclopentenyl C-nucleosides” (Bioorg Med Chem, 2007).
